Molecules are shown by their SMILES. ≈ marks a conversion by molar mass, not a printed value.

A short description of data set [1]: Drug level in DTT containing buffer treated with 3-((5-Phenyl-1,3,4-oxadiazol-2-yl)thio)benzo[b]thiophene-1,1-dioxide by LC-MS analysis. In kind it is physicochemical.
A short description of data set [2]: Cytotoxicity against HEK293 cells after 24 hrs by resazurin dye-based fluorescence analysis. As to conditions: human. The class given is cell-based. The gist of the method: (§1)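 Cells seeded at 3000 per well in DMEM with 10% FBS. Compound […], applied as a 2-fold dilution series mixed directly with the cells. Incubated 24 h at 37 °C in 5% CO2, then 10 µM resazurin was added for 3 h. Fluorescence read at ex/em 560/590 nm. DMSO served as negative control.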

Data set [3] is described as follows: Drug metabolism in DTT containing buffer assessed as formation of 5-phenyl-1,3,4-oxadiazole-2-thiol by LC-MS analysis. In kind it is physicochemical.
In data set [4] the target is Inosine-5'-monophosphate dehydrogenase (Cryptococcus neoformans var. neoformans serotype D (strain JEC21 /ATCC MYA-565) (Filobasidiella neoformans), UniProt Q5KP44). Description: Inhibition of recombinant Cryptococcus neoformans His-tagged IMPDH expressed in Escherichia coli BL21 (DE3) using IMP as substrate in presence of NAD. The gist of the method: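 Recombinant C. neoformans IMPDH (E. coli BL21(DE3) pLysS) at 0.2 µM. IMP and NAD each 500 µM; reaction started with IMP. NADH followed at 340 nm. Compounds tested 20 to 0.02 µM. % activity normalized to no-inhibitor and 20 µM MPA controls, fitted by variable-slope dose-response; n ≥ 3.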

Data set [5] can be described thus: Cytotoxicity against human HepG2 cells after 24 hrs by resazurin dye-based fluorescence analysis. In kind it is cell-based. The gist of the method: as §1
Data set [6] has as its system Candida albicans. Kind of data set: Antifungal activity against Candida albicans after 24 hrs by OD530 reading based two fold serial dilution method.
Data set [7] concerns Cryptococcus neoformans. Kind of data set: Antifungal activity against Cryptococcus neoformans after 24 hrs by two fold serial dilution method.
In data set [8] the target is Inosine-5'-monophosphate dehydrogenase 1 (Homo sapiens, UniProt P20839). Description: Inhibition of recombinant human His-tagged IMPDH1 expressed in Escherichia coli BL21 (DE3) using IMP as substrate in presence of NAD. A digest of the protocol: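 His-tag-cleaved human IMPDH from E. coli BL21(DE3) pLysS at 0.2 µM. NAD 100 µM, IMP 125 µM; reaction started with IMP. NADH followed at 340 nm. Compounds tested 30 to 0.93 µM. IC50 from variable-slope fit normalized to no-inhibitor and 20 µM MPA controls; n ≥ 3.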

For data set [9], the target named is Inosine-5'-monophosphate dehydrogenase 2 (Homo sapiens, UniProt P12268). Description: Inhibition of recombinant human His-tagged IMPDH2 expressed in Escherichia coli BL21 (DE3) using IMP as substrate in presence of NAD.

Sequence of Inosine-5'-monophosphate dehydrogenase 1 (P20839 whole entry): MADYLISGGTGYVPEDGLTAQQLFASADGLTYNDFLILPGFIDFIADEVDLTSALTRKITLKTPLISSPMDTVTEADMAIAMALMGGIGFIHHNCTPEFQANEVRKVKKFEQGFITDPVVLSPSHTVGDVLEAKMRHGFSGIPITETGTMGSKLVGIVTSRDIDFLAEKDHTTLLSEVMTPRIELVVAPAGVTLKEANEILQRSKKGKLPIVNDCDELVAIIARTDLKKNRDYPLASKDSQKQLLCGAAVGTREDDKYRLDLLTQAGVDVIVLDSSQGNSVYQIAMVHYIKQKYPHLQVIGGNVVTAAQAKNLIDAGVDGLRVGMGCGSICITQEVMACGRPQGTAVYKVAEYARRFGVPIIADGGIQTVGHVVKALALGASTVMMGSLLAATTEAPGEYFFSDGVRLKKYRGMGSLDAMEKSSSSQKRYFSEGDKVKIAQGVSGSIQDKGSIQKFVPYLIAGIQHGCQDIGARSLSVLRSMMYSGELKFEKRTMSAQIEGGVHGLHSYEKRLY
Sequence of Inosine-5'-monophosphate dehydrogenase (Q5KP44 whole entry): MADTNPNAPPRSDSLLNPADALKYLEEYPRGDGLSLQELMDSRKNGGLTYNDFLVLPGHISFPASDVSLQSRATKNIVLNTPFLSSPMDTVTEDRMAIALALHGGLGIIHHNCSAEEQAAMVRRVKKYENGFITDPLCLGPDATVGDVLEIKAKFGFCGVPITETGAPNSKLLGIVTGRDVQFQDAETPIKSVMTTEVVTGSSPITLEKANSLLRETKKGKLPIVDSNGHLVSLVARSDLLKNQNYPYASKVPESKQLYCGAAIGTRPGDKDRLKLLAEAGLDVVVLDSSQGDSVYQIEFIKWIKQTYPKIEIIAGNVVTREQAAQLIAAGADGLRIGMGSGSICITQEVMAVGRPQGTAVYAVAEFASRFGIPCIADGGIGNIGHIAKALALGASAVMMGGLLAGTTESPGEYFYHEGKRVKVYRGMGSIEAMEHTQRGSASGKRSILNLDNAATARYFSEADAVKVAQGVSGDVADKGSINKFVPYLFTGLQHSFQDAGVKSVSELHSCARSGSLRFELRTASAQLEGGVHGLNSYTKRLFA

For `S=c1[nH]nc(-c2ccccc2)o1`, the Drug metabolism entry in data set [1] is reported as “Metabolite_Detected”.
In the case of `O=S1(=O)C=C(Sc2nnc(-c3ccccc3)o2)c2ccccc21`, the figures for the CC50 at 24 h in [2] and in [5] were 3 µM and 20 µM, respectively. Further, the Drug metabolism result in data set [3] is listed as “Metabolite_Detected”. Further, the IC50 in [4] was 0.37 µM; in data set [8], 5.6 µM; in data set [9], 2.1 µM. Besides, the MIC in [6] and in data set [7] was 6 µM (≈ 2.05 µg/mL) throughout.
Regarding `O=S1(=O)C=C(Sc2nnc(-c3ccncc3)o2)c2ccccc21`, the CC50 at 24 h in [2] was 4 µM; in data set [5], 17 µM. In addition, the IC50 in data set [4] is 0.76 µM; in data set [8], 8.6 µM; in data set [9] it was 2.1 µM. For the same compound, the MIC in data set [6] was 6 µM (≈ 2.06 µg/mL); in data set [7], 9 µM (≈ 3.09 µg/mL).
For the compound `O=S1(=O)C=C(Sc2nnc(-c3ccc(Cl)cc3)o2)c2ccccc21`, the CC50 at 24 h in data set [2] was found to be 3 µM; in data set [5], 22 µM. Also, the results for the half-inhibitory concentration (IC50) in data set [4], in [8] and in data set [9] were 0.49 µM, 11.1 µM and 1.5 µM, respectively. The MIC in data set [6] came out at 167 µM (≈ 62.9 µg/mL); in [7] it was 16 µM (≈ 6.03 µg/mL).
On to `COc1ccc(-c2nnc(SC3=CS(=O)(=O)c4ccccc43)o2)cc1`, for which the values for the CC50 at 24 h in data set [2] and in data set [5] were 2 µM and 22 µM, respectively. Also, the IC50 in [4] was 1.7 µM; in data set [8] it was above 30 µM; in [9] it was above 30 µM. For the same compound, the MIC in data set [6] and in [7] was 172 µM (≈ 64.1 µg/mL) each time.
On to `Cc1ccc(-c2nnc(SC3=CS(=O)(=O)c4ccccc43)o2)cc1`, for which the CC50 at 24 h in [2] is 3 µM; in data set [5], 31 µM. Moreover, the figures for the IC50 in [4], in [8] and in [9] were 0.41 µM, 20.3 µM and 5.7 µM, respectively. Besides, the MIC came to 90 µM (≈ 32.1 µg/mL) in data set [6] and 22 µM (≈ 7.84 µg/mL) in data set [7].
On to `COC(=O)c1ccc(-c2nnc(SC3=CS(=O)(=O)c4ccccc43)o2)cc1`, for which the CC50 at 24 h turned out to be 4 µM in data set [2] and 18 µM in data set [5]. Further, the results for the IC50 in data set [4], in data set [8] and in data set [9] were 0.34 µM, above 30 µM and above 30 µM, respectively. Also, the MIC in data set [6] is above 160 µM; in [7] it was 60 µM (≈ 24 µg/mL).
Regarding `COc1cccc(-c2nnc(SC3=CS(=O)(=O)c4ccccc43)o2)c1`, the CC50 at 24 h was determined as 3 µM in data set [2] and 20 µM in data set [5]. Moreover, the results for the IC50 in data set [4], in [8] and in data set [9] were 0.15 µM, 4.3 µM and 1.2 µM, respectively. Besides, the MIC in data set [6] was 172 µM (≈ 64.1 µg/mL); in [7], 8 µM (≈ 2.98 µg/mL).
With `O=S1(=O)C=C(Sc2nnc(-c3ccccn3)o2)c2ccccc21`, the CC50 at 24 h in data set [2] is 5 µM; in data set [5], 24 µM. Also, the results for the IC50 in data set [4], in data set [8] and in [9] were 1.06 µM, 13.2 µM and 4.2 µM, respectively. Also, the MIC was determined as 4 µM (≈ 1.37 µg/mL) in [6] and 6 µM (≈ 2.06 µg/mL) in data set [7].
On to `O=S1(=O)C=C(Sc2nnc(-c3cccc(Cl)c3)o2)c2ccccc21`, for which the CC50 at 24 h was 6 µM in data set [2] and 27 µM in data set [5]. Besides, the concentration for half-maximal inhibition (IC50) came to 0.4 µM in data set [4], 10.1 µM in [8] and 1.6 µM in data set [9]. For the same compound, the MIC was determined as 167 µM (≈ 62.9 µg/mL) in data set [6] and 6 µM (≈ 2.26 µg/mL) in data set [7].
As to `COc1ccccc1-c1nnc(SC2=CS(=O)(=O)c3ccccc32)o1`, the CC50 at 24 h in data set [2] turned out to be 3 µM; in [5], 16 µM. For the same compound, the IC50 was 0.48 µM in [4], 9.9 µM in data set [8] and 3.2 µM in [9]. For the same compound, the MIC in [6] was 172 µM (≈ 64.1 µg/mL); in [7] it was 64 µM (≈ 23.8 µg/mL).
With `O=S1(=O)C=C(Sc2nnc(C3CCCCC3)o2)c2ccccc21`, the CC50 at 24 h in data set [2] came to 3 µM; in data set [5], 15 µM. For the same compound, the results for the IC50 in [4], in data set [8] and in [9] were 0.67 µM, 7.6 µM and 2.2 µM, respectively. For the same compound, the MIC in [6] came out at 46 µM (≈ 16 µg/mL); in [7], 7 µM (≈ 2.44 µg/mL).
As for `O=S1(=O)C=C(Sc2nnc(-c3ccccc3Cl)o2)c2ccccc21`, the CC50 at 24 h came out at 4 µM in data set [2] and 25 µM in data set [5]. Besides, the values for the IC50 in [4], in data set [8] and in data set [9] were 0.23 µM, 7.2 µM and 1.2 µM, respectively. The MIC in [6] was determined as 167 µM (≈ 62.9 µg/mL); in [7] it was 6 µM (≈ 2.26 µg/mL).
In the case of `Nc1ccc(-c2nnc(SC3=CS(=O)(=O)c4ccccc43)o2)cc1`, the CC50 at 24 h in [2] stood at 4 µM; in [5] it was 24 µM. For the same compound, the results for the IC50 in data set [4], in [8] and in data set [9] were 1.01 µM, 13.8 µM and 4.5 µM, respectively. Further, the MIC in [6] is above 179 µM; in data set [7] it was 33 µM (≈ 11.8 µg/mL).
In the case of `O=S1(=O)C=C(Sc2nnc(-c3cccnc3)o2)c2ccccc21`, the CC50 at 24 h in [2] was found to be 4 µM; in data set [5], 14 µM. In addition, the IC50 in [4] is 0.59 µM; in data set [8], 6.3 µM; in [9], 2.6 µM. Further, the MIC in data set [6] and in data set [7] was 4 µM (≈ 1.37 µg/mL) throughout.
With `CC(=O)Nc1ccc(-c2nnc(SC3=CS(=O)(=O)c4ccccc43)o2)cc1`, the CC50 at 24 h came out at 4 µM in data set [2] and 31 µM in data set [5]. Besides, the half-inhibitory concentration (IC50) was 0.16 µM in [4], 20.4 µM in [8] and 4.4 µM in [9]. For the same compound, the MIC in [6] and in [7] was above 160 µM in each case.
Take `C[C@@H]1[C@H](O)[C@@H](C)/C=C/C=C/C=C/C=C/C=C/C=C/C=C/[C@H](O[C@@H]2O[C@H](C)[C@@H](O)[C@H](N)[C@@H]2O)C[C@@H]2O[C@](O)(C[C@@H](O)C[C@@H](O)[C@H](O)CC[C@@H](O)C[C@@H](O)CC(=O)O[C@H]1C)C[C@H](O)[C@H]2C(=O)O` [AMPHOTERICIN B]: the MIC in data set [6] came to 0.18 µM (≈ 0.166 µg/mL); in data set [7] it was 0.25 µM (≈ 0.231 µg/mL).
Take `OC(Cn1cncn1)(Cn1cncn1)c1ccc(F)cc1F` [FLUCONAZOLE]: the MIC turned out to be 8 µM (≈ 2.45 µg/mL) in data set [6] and 0.3 µM (≈ 0.0919 µg/mL) in data set [7].
On to `COc1c(C)c2c(c(O)c1C/C=C(\C)CCC(=O)O)C(=O)OC2` [MYCOPHENOLIC ACID], for which the IC50 in [4] came to 0.12 µM; in data set [8], 0.26 µM.
With `CC/C(=C(\c1ccccc1)c1ccc(OCCN(C)C)cc1)c1ccccc1` [TAMOXIFEN], the CC50 at 24 h in [2] was found to be […]; in data set [5], […].

Values taken from ChEMBL document CHEMBL4265991 (Bioorg Med Chem, 2018).
